Where “and” joins values, the source holds several entries; their conditions need not be identical. Identical values can stand only once.
Legend:
Format in all cases: toxicity, cell-based
U2OS [1] = assay: Multiplex assay against U2OS; details: human
Outline: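 At seeding, live cells were stained with Hoechst33342, BioTracker Green Microtubule Cytoskeleton Dye, MitoTracker Red and Annexin V Alexa Fluor 680. After compound addition they were imaged on a CQ1 microscope at 37°C and 5% CO2, and CellPathfinder machine-learning gating sorted them into Hoechst high-intensity objects or normal cells, with normal cells further split into healthy, pyknosed or fragmented nuclei and pyknosed cells into mitotic or apoptotic. Tubulin, mitochondrial-mass and membrane-permeability phenotypes are given as per cents of cells with healthy nuclei.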

HEK-293T = assay: Incucyte cell viability with HEK293T; details: human, 10 µM, compound concentration 10 uM; also: filed as whole numbers so only -1 and 0 and 1 occur
Fibroblast = assay: Incucyte cell viability with human fibroblast; details: 10 µM, compound concentration 10 uM; also: filed as whole numbers so only -1 and 0 and 1 occur
U2OS [2] = assay: Incucyte cell viability with U2OS; details: human, 10 µM, compound concentration 10 uM; also: filed as whole numbers so only -1 and 0 and 1 occur
[3] = 12 h, 1 µM, compound concentration 1 uM, replicate 1
[4] = 12 h, 1 µM, compound concentration 1 uM, replicate 2
[5] = 12 h, 10 µM, compound concentration 10 uM, replicate 1
[6] = 12 h, 10 µM, compound concentration 10 uM, replicate 2
[7] = 24 h, 1 µM, compound concentration 1 uM, replicate 1
[8] = 24 h, 1 µM, compound concentration 1 uM, replicate 2
[9] = 24 h, 10 µM, compound concentration 10 uM, replicate 1
[10] = 24 h, 10 µM, compound concentration 10 uM, replicate 2
[11] = 48 h, 1 µM, compound concentration 1 uM, replicate 1
[12] = 48 h, 1 µM, compound concentration 1 uM, replicate 2
[13] = 48 h, 10 µM, compound concentration 10 uM, replicate 1
[14] = 48 h, 10 µM, compound concentration 10 uM, replicate 2
[15] = 0 h, replicate number 1, timepoint 0 hours
[16] = 6 h, replicate number 1, timepoint 6 hours
[17] = 12 h, replicate number 1, timepoint 12 hours
[18] = 18 h, replicate number 1, timepoint 18 hours
[19] = 24 h, replicate number 1, timepoint 24 hours

## CS(=O)(=O)N1CCCC(NC(=O)[C@H](CCC2CCCCC2)NC(=O)c2ccc(CNC(=O)c3cnc4ccccn34)cc2)C1 (stereo partly specified) [SR-302]
U2OS [1]; [3]
  Population Apoptotic (%): 41% [middle of 4 runs]
  Population Fragmented Nuclei (%): 2% and 6% and 10% and 5%
  Population Healthy Nuclei (%): 92% and 78% and 82%
  Population Membrane Permeable-Phenotype (%): 12% and 6% and 4%
  Population Mitotic Cells (%): 80% and 39% and 58%
  Population Normal (%): 95% and 97% and 96% and 92%
  Population Pyknosed Nuclei (%): 5% and 10% and 11%
  Population Tubulin-Different-Phenotype (%): 18% and 32% and 29%
  Total Cell Count: 258 [middle of 4 runs]
U2OS [1]; [4]
  Population Fragmented Nuclei (%): 8% and 12%
  Population Healthy Nuclei (%): 90% and 83% and 81% and 76%
  Population Hoechst High Intensity Objects (%): 10% and 6% and 16%
  Population Membrane Permeable-Phenotype (%): 7% [middle of 4 runs]
  Population Mitotic Cells (%): 100% and 60% and 66%
  Population Normal (%): 89% and 93% and 83%
  Population Pyknosed Nuclei (%): 8% [middle of 4 runs]
  Population Tubulin-Different-Phenotype (%): 15% and 17% and 14%
  Total Cell Count: 84 [middle of 4 runs]
U2OS [1]; [5]
  Population Apoptotic (%): 56% [middle of 4 runs]
  Population Fragmented Nuclei (%): 11% and 10% and 2%
  Population Healthy Nuclei (%): 70% and 74% and 75% and 94%
  Population Hoechst High Intensity Objects (%): 11% and 5%
  Population Membrane Permeable-Phenotype (%): 13% and 12%
  Population Mitotic Cells (%): 65% [middle of 4 runs]
  Population Normal (%): 88% and 94%
  Total Cell Count: 185 [middle of 4 runs]
U2OS [1]; [6]
  Population Fragmented Nuclei (%): 12% and 9% and 6%
  Population Healthy Nuclei (%): 80% and 83% and 86%
  Population Hoechst High Intensity Objects (%): 7% and 6% and 3%
  Population Membrane Permeable-Phenotype (%): 20% [middle of 4 runs]
  Population Normal (%): 92% and 93% and 96%
  Population Pyknosed Nuclei (%): 7% and 9% and 4%
  Total Cell Count: 92 [middle of 4 runs]
U2OS [1]; [7]
  Population Apoptotic (%): 18% and 31% and 46%
  Population Fragmented Nuclei (%): 3% and 6% and 5% and 8%
  Population Healthy Nuclei (%): 90% and 85% and 87% and 81%
  Population Hoechst High Intensity Objects (%): 1% and 2% and 3%
  Population Membrane Permeable-Phenotype (%): 7% and 6% and 2% and 1%
  Population Mitotic Cells (%): 81% and 68% and 53%
  Population Normal (%): 98% and 97% and 96%
  Population Pyknosed Nuclei (%): 6% and 7% and 10%
  Total Cell Count: 310 [middle of 4 runs]
U2OS [1]; [8]
  Population Fragmented Nuclei (%): 7%
  Population Healthy Nuclei (%): 91% and 84% and 88% and 93%
  Population Membrane Permeable-Phenotype (%): 9% and 8% and 5%
  Population Mitotic Cells (%): 66% and 50% and 85%
  Population Normal (%): 89% and 85% and 95%
  Population Pyknosed Nuclei (%): 1% and 8% and 2%
  Population Tubulin-Different-Phenotype (%): 24% [middle of 4 runs]
  Total Cell Count: 97 [middle of 4 runs]
U2OS [1]; [9]
  Population Apoptotic (%): 62% [middle of 4 runs]
  Population Fragmented Nuclei (%): 10% and 11% and 5%
  Population Healthy Nuclei (%): 72% and 71% and 90%
  Population Hoechst High Intensity Objects (%): 8% and 6% and 1%
  Population Membrane Permeable-Phenotype (%): 11% and 13%
  Population Mitotic Cells (%): 51% [middle of 4 runs]
  Population Normal (%): 91% and 93% and 98%
  Total Cell Count: 265 [middle of 4 runs]
U2OS [1]; [10]
  Population Apoptotic (%): 54% [middle of 4 runs]
  Population Fragmented Nuclei (%): 7% and 1% and 9%
  Population Healthy Nuclei (%): 77% and 82% and 89%
  Population Hoechst High Intensity Objects (%): 11% and 4% and 5%
  Population Membrane Permeable-Phenotype (%): 20% and 16% and 12%
  Population Mitotic Cells (%): 60% [middle of 4 runs]
  Population Normal (%): 88% and 95% and 94%
  Population Pyknosed Nuclei (%): 15% and 13%
  Total Cell Count: 91 [middle of 4 runs]
U2OS [1]; [11]
  Population Apoptotic (%): 40% and 44% and 37%
  Population Fragmented Nuclei (%): 4% and 1% and 2%
  Population Healthy Nuclei (%): 92% and 90%
  Population Hoechst High Intensity Objects (%): 1% and 0%
  Population Membrane Permeable-Phenotype (%): 2%
  Population Mitochondria Different-Phenotype (%): 15% and 9% and 7%
  Population Mitotic Cells (%): 60% and 56% and 62%
  Population Normal (%): 98% and 99%
  Population Pyknosed Nuclei (%): 6% and 5%
  Population Tubulin-Different-Phenotype (%): 40% and 18% and 46%
  Total Cell Count: 466 and 472
U2OS [1]; [12]
  Population Fragmented Nuclei (%): 6% and 3%
  Population Healthy Nuclei (%): 84% and 88% and 91%
  Population Hoechst High Intensity Objects (%): 9% and 2%
  Population Membrane Permeable-Phenotype (%): 7% and 4% and 1%
  Population Mitochondria Different-Phenotype (%): 11% and 5%
  Population Mitotic Cells (%): 44% and 91% and 66%
  Population Normal (%): 90% and 97%
  Population Pyknosed Nuclei (%): 9% and 8%
  Population Tubulin-Different-Phenotype (%): 30% and 26% and 12%
  Total Cell Count: 93 and 189 and 109
U2OS [1]; [13]
  Population Apoptotic (%): 70% and 57%
  Population Fragmented Nuclei (%): 10%
  Population Healthy Nuclei (%): 74% and 73% and 72%
  Population Hoechst High Intensity Objects (%): 8%
  Population Membrane Permeable-Phenotype (%): 7% and 4%
  Population Mitochondria Different-Phenotype (%): 39% and 36% and 30%
  Population Mitotic Cells (%): 29% and 42%
  Population Normal (%): 91%
  Population Pyknosed Nuclei (%): 16% and 17%
  Population Tubulin-Different-Phenotype (%): 40% and 38% and 30%
  Total Cell Count: 243 and 658 and 261
U2OS [1]; [14]
  Population Apoptotic (%): 76% and 46% and 90%
  Population Fragmented Nuclei (%): 9% and 6% and 8%
  Population Healthy Nuclei (%): 75% and 79% and 80%
  Population Hoechst High Intensity Objects (%): 7% and 5% and 1%
  Population Membrane Permeable-Phenotype (%): 20% and 16%
  Population Mitochondria Different-Phenotype (%): 59% and 41% and 44%
  Population Normal (%): 92% and 94% and 98%
  Population Pyknosed Nuclei (%): 15% and 13% and 10%
  Population Tubulin-Different-Phenotype (%): 48% and 33% and 39%
  Total Cell Count: 146 and 92 and 114
HEK-293T; [15]
  Growth Rate: 0
HEK-293T; [16]
  Growth Rate: 0
HEK-293T; [17]
  Growth Rate: 0
HEK-293T; [18]
  Growth Rate: 0
HEK-293T; [19]
  Growth Rate: 0
Fibroblast; [15]
  Growth Rate: 0
Fibroblast; [16]
  Growth Rate: 1
Fibroblast; [17]
  Growth Rate: 0
Fibroblast; [18]
  Growth Rate: 0
Fibroblast; [19]
  Growth Rate: 0
U2OS [2]; [15]
  Growth Rate: 0
U2OS [2]; [16]
  Growth Rate: 1
U2OS [2]; 6 h, replicate number 2, timepoint 6 hours
  Growth Rate: 0
U2OS [2]; [17]
  Growth Rate: 0
U2OS [2]; [18]
  Growth Rate: 0
U2OS [2]; 18 h, replicate number 2, timepoint 18 hours
  Growth Rate: 1
U2OS [2]; [19]
  Growth Rate: 0

— ChEMBL document CHEMBL4689842, “EUbOPEN Chemogenomics Library wave 1” (2021)
